VIM-2 inh: inhibitors of Pseudomonas aeruginosa VIM-2 metallo-beta-lactamase; purified VIM-2, nitrocefin hydrolysis, epi-absorbance fluorescence; 290,000 compounds, 0.89% hits; inhibition, % at 5.6 µM;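 active = inhibition above the mean of all tested compounds plus 3 SD, cutoff set per screening run, cut at about 7.5% in these data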;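 also: red hydrolysis product quenches plate fluorescence so inhibitors raise well fluorescence; 0% = enzyme with DMSO and 100% = DMSO without enzyme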
Runt-SMMHC FRET: inhibitors of human RUNX1 Runt domain binding to CBFb-SMMHC; 220,000 compounds, 0.74% hits; AID 1434; inhibition, % at 20 µM; Cerulean-Runt/Venus-CBFb-SMMHC FRET ratio 530/480, 1 h;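 active = mean inhibition across duplicate retests at 20 µM reaching about 50%, limit read from the data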;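 also: 0% = DMSO wells and 100% = wells with excess untagged CBFb-SMMHC; inhibitors lower the FRET ratio by blocking Runt binding to CBFb-SMMHC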
Runt-CBFb FRET: Runt domain-CBFb interaction inhibition; Q01196+Q13951; Cerulean-Runt/Venus-CBFb FRET ratio 530/480, 1 h; inhibition, % at 20 µM; 220,000 compounds, 0.46% hits; AID 1496;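 active = inhibition over about 50% at 20 µM in the single-dose screen, limit read from the data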;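 also: 0% = DMSO wells and 100% = excess unlabeled CBFb competitor control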
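Assay system: Cerulean-Runt domain / Medium: Tris 50 mM pH 7.5, KCl, K2SO4, 0.01% BSA / Timing: protein complex preformed 1 h, compound exposure 1 h, room temperature, dark / Measured by: FRET, excitation 422 nm, emission at 530 and 480 nm / Evaluation: loss of energy transfer signal / Control set: 5 µM unlabeled CBFb as full-inhibition high control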
IMP-1 inh-1: blocks Pseudomonas aeruginosa IMP-1 metallo-beta-lactamase; purified IMP-1, nitrocefin hydrolysis, epi-absorbance fluorescence; inhibition, % at 5.6 µM; 290,000 compounds, 0.45% hits; AID 1556;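 active = inhibition above the mean plus 3 SD of all compounds in the same screening run, cut at about 4.5% in these data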;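 also: 0% = IMP-1 with DMSO and 100% = DMSO wells lacking enzyme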
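assay system = purified recombinant IMP-1 metallo-beta-lactamase enzyme | schedule = 15 min preincubation plus 25 min reaction at 25 °C | signal = Epi-absorbance fluorescence, 480 nm excitation, 530 nm emission | read-out basis = percent inhibition from optical density relative to buffer-blank wells | controls = IMP-1 with DMSO as 0%, enzyme-free DMSO as 100%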
RanGTP-Imp inh: disruptors of Ran-importin-beta complex formation – biochemical, FRET, CFP-Ran, YFP-importin-beta, homogeneous, primary screen; cell-free CFP-Ran/YFP-importin-beta FRET ratio; inhibition, % (no concentration beside the values); 300,000 compounds, 1.1% hits; AID 2216;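 active = more than half of the replicate wells show a fall in the fluorescence ratio signal beyond about 16%, limit read from the data, passing the limit was not always enough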;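 also: 0% = DMSO wells and 100% = Ran loaded with GDP instead of GTP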
IMP-1 inh-2: selectivity counter-screen for VIM-2 inhibitors: IMP-1 metallo-beta-lactamase inhibitors | shares compounds with VIM-2 inh | purified IMP-1, nitrocefin hydrolysis, epi-absorbance fluorescence | inhibition, % at 5.6 µM | 1,300 tested, under 10 active; call rule not given here;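 also: 0% = enzyme with vehicle and 100% = vehicle without enzyme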
VIM-2 FRET inh: inhibits VIM-2 in FRET assay to exclude epi-absorbance artifacts. shares compounds with VIM-2 inh. AID 1857. purified VIM-2, CCF2 FRET substrate hydrolysis. 1,300 compounds, 23% hits. inhibition, % at 5.6 µM;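 active = inhibition above the mean of all tested compounds plus 3 SD, cut at about 19% in these data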;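 also: 0% = VIM-2 plus DMSO and 100% = no enzyme wells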
TEM-1 counter: TEM-1 inhibition, counter-screen for VIM-2 inhibitors; shares compounds with VIM-2 inh; Purified TEM-1, nitrocefin hydrolysis, epi-absorbance fluorescence; inhibition, % at 5.6 µM; 1,300 compounds, 3% hits; AID 1866;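 active = inhibition above that campaign's mean inhibition plus 3 SD, cut at about 0.46% in these data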;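 also: 0% = TEM-1 with DMSO and 100% = TEM-1 with 100 µM potassium clavulanate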
Target sequence (P62593 whole entry, looked up): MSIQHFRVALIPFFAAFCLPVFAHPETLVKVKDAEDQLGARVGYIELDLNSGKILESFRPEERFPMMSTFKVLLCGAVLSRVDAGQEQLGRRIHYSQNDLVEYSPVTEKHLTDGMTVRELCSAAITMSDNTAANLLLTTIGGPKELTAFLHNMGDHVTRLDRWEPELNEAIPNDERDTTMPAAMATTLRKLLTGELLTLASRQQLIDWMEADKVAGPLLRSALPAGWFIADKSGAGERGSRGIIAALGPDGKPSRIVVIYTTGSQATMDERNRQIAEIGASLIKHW
VIM-2 confirm 2: confirmation of P. aeruginosa VIM-2 metallo-beta-lactamase inhibitors; AID 2187; purified VIM-2, nitrocefin hydrolysis, epi-absorbance; inhibition, % at 5.6 µM; shares compounds with VIM-2 inh; 1,300 compounds, 96% hits;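 active = inhibition of the VIM-2 beta-lactamase enzyme above about 11% from the earlier first-round screen, limit read from the data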;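 also: 0% = VIM-2 with DMSO and 100% = buffer wells without enzyme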
The depositor's hits bear a star; ? = inconclusive; . = no result shown. This is a sample that favours compounds with a hit; in the whole collection about 2.6% have one here.

SMILES | VIM-2 inh | Runt-SMMHC FRET | Runt-CBFb FRET | IMP-1 inh-1 | RanGTP-Imp inh | IMP-1 inh-2 | VIM-2 FRET inh | TEM-1 counter | VIM-2 confirm 2
O=C(NCCN1CCOCC1)C1CCN(c2ncnc3c2sc2cccc(F)c23)CC1 | 23* | 2 | 1 | -1 | 5 | -2 | 3 | -7 | 37*
O=[N+]([O-])c1ccc(Cl)c(-c2ccc(/C=N/n3cnnc3)o2)c1 | 45* | . | . | -2 | -2 | -4 | -1 | -6 | 52*
CCOc1ccc2nc(C)cc(Nc3ccc4c(c3)OCCO4)c2c1 | 18* | -3 | 0 | -3 | 0 | -3 | -1 | -5 | 31*
CC1=NN(c2ccccc2)C(=O)/C1=C/c1ccc(-c2ccc(C)c(C(=O)O)c2)o1 | . | . | . | . | 1 | . | . | . | .
N#C/C(=C\c1ccc(O)c([N+](=O)[O-])c1)C(=O)NCc1ccccc1 | -1 | 1 | -2 | 0 | 3 | . | . | . | .
COC(=O)c1c(NC(=O)C2CC2)sc2c1CCN(C(C)=O)C2 | 5 | -8 | 0 | -1 | 1 | . | . | . | .
Cc1cc(OC(C)C(=O)NCCCn2ccnc2)c2c(C)cc(=O)oc2c1 (stereo not given) | 28* | . | . | -2 | 0 | -2 | -4 | -3 | 39*
Cc1c(C#N)c(=O)oc2ccc3ccccc3c12 | 31* | 97* | 71* | -2 | 1 | -4 | 5 | -9 | 11*
CCCOc1ccc2c(c1)C(=NN=C(N)N)c1cc(OCCC)ccc1-2 | -5 | . | . | -1 | 3 | . | . | . | .
COc1ccc(-c2n[nH]c(=S)n2-c2cc(OC)ccc2OC)cc1 | 1 | 9 | 7 | -3 | ? | . | . | . | .
O=C(O)c1ccccc1Nc1ccc([N+](=O)[O-])c2nonc12 | 22* | . | . | -6 | 1 | -5 | 51* | -14 | 27*
O=C(OCC(=O)N1CCN(C(=O)c2ccco2)CC1)c1cc(-c2ccco2)nc2ccccc12 | 15* | -11 | 3 | 1 | -4 | -4 | -19 | -7 | 11*
CC(Oc1ccc2c3c(c(=O)oc2c1)CCC3)C(=O)NCCCn1ccnc1 (stereo not given) | 27* | . | . | -2 | 0 | -3 | -1 | -6 | 39*
Fc1cc(F)c(NC(=S)N2CCOCC2)c(F)c1 | -2 | . | . | -5 | ? | . | . | . | .
C=CC[n+]1ccn(-c2nc3ccccc3nc2[N-]S(=O)(=O)c2cccs2)c1 | 22* | 22 | 9 | -4 | 1 | -2 | 9 | -6 | 16*
CC[C@@H]1[C@H]2CCCC(=O)N3CC[C@@H](C[C@@H]1OC(=O)Nc1ccccc1)[C@@H]23 | -1 | . | . | -2 | 3 | . | . | . | .
c1ccc2nc(-c3ccc(-n4ccnc4)cc3)ccc2c1 | 38* | . | . | -2 | -3 | -5 | -11 | -6 | 47*
Cc1cccc(N2CCN(C(=O)c3cc4cc(F)ccc4[nH]3)CC2)c1C | 2 | . | . | -1 | -1 | . | . | . | .
CN(C)C(CNc1ccc(S(C)(=O)=O)cc1[N+](=O)[O-])Cc1ccccc1 (stereo not given) | -2 | . | . | -4 | 5 | . | . | . | .
CC(C)[C@H](NC(=O)N1CC(=O)Nc2ccccc21)C(=O)N[C@H](Cc1c[nH]c2ccccc12)C(=O)O | 13* | . | . | 1 | ? | -1 | 22* | -1 | 12*
CCCc1[nH]nc2c1C1(CCN(C(=O)OCc3ccccc3)CC1)C(C#N)=C(N)O2 | 18* | 42 | 8 | -2 | -4 | -2 | 22* | 0.5* | 6
CC1(C)S[C@@H]2[C@H](NC(=O)C(NC(=O)N3CCNC3=O)c3ccccc3)C(=O)N2[C@H]1C(=O)O (stereo not given in full) | 2 | . | . | 0 | 1 | . | . | . | .
CCC(C)C(=O)Nc1cc(C(=O)OC)ccc1C(=O)OC (stereo not given) | -1 | -1 | 3 | -2 | 5 | . | . | . | .
O=C(c1ccc(NC2=NC3CS(=O)(=O)CC3S2)cc1)N1CCN(c2ccc([N+](=O)[O-])cc2)CC1 (stereo not given) | 0 | . | . | -3 | 2 | . | . | . | .
